Source: PubChem (several laboratories)
This is a sample that favours compounds with a hit; in the whole collection about 2.4% have one here.
TMEM16A act: TMEM16A chloride channel activators or potentiators, primary screen, cell-based, HTS; HEK293 TMEM16A/YFP-H148Q/I152L, iodide quench fluorescence; active compounds read low; hit rate 0.3% among 340,000; Anoctamin-1 (Mus musculus), Q8BHY3; AID 623877, 2012; B-score at 10 µM;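 active means fluorescence-ratio B-score plate-corrected deviation score at least 3 library SD below zero, with starting fluorescence score within 5 deviations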;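 further: channel opened by trigger with iodide after compound preincubation; score built on the fluorescence ratio of max minus min over baseline; more negative score means more quench and so TMEM16A activation or potentiation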
Apaf-1 inh: inhibitors of human Apaf-1 apoptosome, primary screen, biochemical, DEVD-Rh110 fluorescence, uHTS; Apoptotic protease-activating factor 1 (Homo sapiens), O14727; inhibition, % at 20 µM; hit rate 0.71% among 330,000; reconstituted apoptosome caspase-3 activity; active means inhibition of at least 40% at 20 µM;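 further: plate controls were DMSO wells for no effect and DEVD-CHO caspase inhibitor wells for full effect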
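Material: reconstituted apoptosome with Apaf-1, cytochrome c, caspase-9, procaspase-3, dATP / Buffer or medium: pH 7.5 Hepes buffer with CHAPS, BSA, DTT / Also added: cytochrome c with DEVD-Rh110 / Schedule: compound with Apaf-1, dATP, procaspase-3 30 min, then 50 min reaction, room temperature / Technique: rhodamine 110 fluorescence at Ex 480/Em 540 nm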
FID counter: compounds displacing fluorescent DNA intercalator, primary screen, artefact control for HCV NS3 helicase inhibitor project, biochemical, FID fluorescence; AID 1845, 2009; hit rate 0.17% among 290,000; inhibition, % at 7.9 µM; DNA fluorescent intercalator displacement; in the data active means inhibition above about 37%;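 further: 0% = vehicle and 100% = reference compound; higher means more ethidium bromide displaced from hairpin DNA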
UBC13 polyUb: UBC13 polyubiquitin chain formation inhibitors, primary screen, biochemical, TR-FRET, uHTS; Ubiquitin-conjugating enzyme E2 N (Homo sapiens), P61088; inhibition, % at 20 µM; hit rate 0.47% among 330,000; AID 485273, 2010; in the data active means inhibition above about 45%, passing the limit was not always enough
Target sequence (P61088 whole entry, looked up): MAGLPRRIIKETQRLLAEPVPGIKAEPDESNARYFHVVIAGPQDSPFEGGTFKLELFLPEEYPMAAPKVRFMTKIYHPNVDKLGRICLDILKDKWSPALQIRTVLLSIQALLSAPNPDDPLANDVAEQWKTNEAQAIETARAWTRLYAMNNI
TMEM16A inh: TMEM16A chloride channel inhibitors, primary screen, cell-based, HTS | normalized B-score (activity score, 25-100; higher = stronger inhibition) at 10 µM | hit rate 1.2% among 310,000 | HEK293 TMEM16A/YFP iodide influx fluorescence, ionomycin | Anoctamin-1 (Mus musculus), Q8BHY3 | AID 588511, 2011;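 active means ratio plate-corrected score three or more library SD toward inhibition, starting fluorescence score within five deviations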;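 further: score derived from kinetic fluorescence span divided by baseline fluorescence per well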
Apaf-1 inh conf: Apaf-1 inhibitors, single-dose retest, confirmation, biochemical, fluorescence, DEVD-Rh110, 20 µM; shares compounds with Apaf-1 inh; reconstituted apoptosome, caspase-3 DEVD-Rh110 fluorescence; inhibition, % at 20 µM; hit rate 25% among 1,800; AID 504614, 2011;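 active means mean inhibition of at least 40% at 20 µM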;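 further: plate controls were DMSO wells for no effect and DEVD-CHO caspase inhibitor control wells for full effect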
Rh110 quench: Rh110 fluorescence interference by putative Apaf-1 inhibitors, confirmation, artefact control for Apaf-1 inhibitor project, biochemical, 20 µM; quenched caspase reaction; activation (fluorescence interference), % at 20 µM; AID 504615, 2011; shares compounds with Apaf-1 inh; 1,800 tested, under 10 active;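 active means signal rise of 40% or more at 20 µM, treated as a fluorescence artifact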
Fluor interf inh: fluorescence interference of Apaf-1 inhibitor hits, dose response, artefact control for Apaf-1 inhibitor project; shares compounds with Apaf-1 inh; fluorescence interference counterscreen, Apaf-1 assay format; IC50, µM; 460 tested, under 10 active; AID 588538, 2011; call rule not given here
Active calls of the source: *; i = inactive; u = inconclusive; x = not tested or not shown.

SMILES	TMEM16A act	Apaf-1 inh	FID counter	UBC13 polyUb	TMEM16A inh	Apaf-1 inh conf	Rh110 quench	others
Fc1ccccc1NC(=S)Nc1cccc2cnccc12	i	97*	0	-37	i	12	-4
Cn1c(=O)[nH]c(=O)c2c1[nH]c(=S)n2Cc1ccc(Cl)cc1	i	0	-15	u	i	x	x
CCCNC(=O)c1ccc2c(=O)c(O)c(-c3ccc(C)cc3)[nH]c2c1	i	-7	x	-1	i	x	x
Cc1ccc(S(=O)(=O)NC(=O)Nc2ccc(N(C)C)cc2)cc1	i	57*	8	-45	i	23	2
Oc1c(Cl)cc(Cl)c2c1NCCC2	i	47*	2	-15	x	27	-2
COc1ccc(CN2CC(C(=O)NCc3cccc(OC)c3)CC2=O)cc1 (stereo not drawn)	i	67*	-6	5	i	11	4
COc1ccc(N)cc1-n1c(C)ccc1C	i	84*	-3	-27	i	24	-2
CCN(c1ccccc1)S(=O)(=O)c1ccc(Cl)c(NC(=O)CN2CCN(C)CC2)c1	i	52*	x	44	x	18	6
NC(=O)c1ccsc1NC(=O)CN1CCN(S(=O)(=O)c2ccccc2C(F)(F)F)CC1	i	x	x	x	x	x	x
COc1ccc(OCc2cc(C(=O)N3CCC(OC)CC3)no2)c2ccccc12	i	49*	-33	0	i	25	6
Cc1ccc(C(=O)NC(=S)Nc2cccc3nsnc23)cc1	i	59*	4	6	i	16	22
CCOC(=O)CSc1nc2ccccc2c(=O)n1C	i	5	-6	5	i	x	x
CC1(C)CC[C@]2(C(=O)O)CC[C@]3(C)C(=CC[C@@H]4[C@@]5(C)CC[C@H](O[C@@H]6O[C@H](C(=O)O)[C@@H](O)[C@H](O[C@@H]7OC[C@H](O)[C@H](O)[C@H]7O)[C@H]6O)C(C)(C)[C@@H]5CC[C@]43C)[C@@H]2C1	-17*	15	x	-32	x	x	x
CCc1nnc(NC(=O)CSc2nnc(CNc3ccc(C)cc3)n2C)s1	i	-10	-7	0	i	x	x
O=C(NCc1ccccc1)c1ccc2nc(-c3ccco3)c(-c3ccco3)nc2c1	i	65*	-7	-24	i	28	6
Cc1ccccc1NC1=C/C(=N\S(=O)(=O)c2cccs2)c2ccccc2C1=O	i	97*	6	-167	i	99*	-7	Fluor interf inh=>100
O=C(CCC1CCCC1)N[C@@H](Cc1ccc(O)cc1)C(=O)O	i	8	-1	4	i	x	x
CO/N=C/c1ccc(N2CCN(C(=O)c3cccc(C(F)(F)F)c3)CC2)c([N+](=O)[O-])c1	i	32	-24	-16	i	x	x
COC1=C(Nc2ccccc2)C(=O)c2ccccc2C1=O	i	61*	9	-166	i	26	9
Cc1cnc(NC(=O)CSc2ncc(-c3ccccc3)n2Cc2ccco2)s1	i	42*	-8	1	i	21	11
COc1ccc2cc(C(c3nnnn3C3CCCC3)N3CCc4ccccc4C3)c(=O)[nH]c2c1 (stereo not drawn)	i	72*	4	-4	i	24	13
COc1cccc2c1C(=O)c1c(O)c3c(c(O)c1C2=O)C[C@@](O)(C(C)=O)C[C@@H]3O[C@H]1C[C@H](N)[C@H](O)[C@H](C)O1	i	x	36	x	x	x	x
COc1ccc(C(=O)N/C(=C\c2cn(C)c3ccccc23)C(=O)NCCCn2ccnc2)cc1	i	-4	14	-4	i	x	x
O=C(COC(=O)C1CCC(=O)N1)Nc1cccc([N+](=O)[O-])c1 (stereo not drawn)	i	-15	x	6	x	x	x
CC1(OC(=O)C2CCCC2)C(=O)C=C2C=C3CCCN3C=C2C1=O (stereo not drawn)	x	11	x	-7	i	x	x
SMILES	TMEM16A act	Apaf-1 inh	FID counter	UBC13 polyUb	TMEM16A inh	Apaf-1 inh conf	Rh110 quench	others
O=C(COc1ccccc1)Nc1ccncc1	i	4	3	8	i	x	x
Cn1ccc2cc3c(cc21)CCN3C(=O)Nc1cccnc1	i	66*	x	-20	i	15	5
CCOC(=O)c1cnc[nH]c1=O	i	x	x	x	x	x	x
CCN(c1ccccc1)S(=O)(=O)c1ccc(Cl)c(NC(=O)Nc2ccc(Cl)cc2C#N)c1	i	40*	-19	-9	i	44*	-4	Fluor interf inh=>100
Cc1cc(N2CCCC2)nc2ccc(NC(=S)NCCCOC(C)C)cc12	i	5	17	-20	i	x	x
Cc1ccc(NC(=O)C2CCN(C(=O)c3cccs3)CC2)c(C)c1	i	10	-5	-5	i	x	x
Cc1c(C)c2cc3c(C)coc3cc2oc1=O	i	-5	-5	4	i	x	x
COc1cccc(OC)c1C(=O)Nc1sc2c(c1C(N)=O)CCN(Cc1ccccc1)C2	i	8	-5	2	i	x	x
CCOc1ccccc1NC(=S)/C(=C(\[O-])c1ccc2c(c1)OCCO2)[n+]1ccc(CC)cc1	i	9	-2	-7	i	x	x
C=C[C@@H]1c2cc(C)ccc2N(S(=O)(=O)c2ccc(C)cc2)[C@H](c2ccccc2)C1(C#N)C#N	i	16	x	-12	x	x	x
CCCOc1ccc(/C=N/NC(=O)CN2CCCCC2)cc1OCC	i	-18	1	-2	i	x	x
CC(=O)Nc1cccc(NC(=S)Nc2cccc3ccccc23)c1	i	97*	-3	-9	i	16	1
O=C1C(N2CCOCC2)=C(n2nnc3ccccc32)C(=O)c2ccccc21	i	94*	1	-176	i	97*	10	Fluor interf inh=>100
O=C(Nc1ccccc1)N(Cc1ccccc1)CC(O)C(F)(F)F (stereo not drawn)	i	0	-7	3	i	x	x
CSc1nnc(-c2cc(Br)ccc2N=Cc2c(C)[nH]n(-c3ccccc3)c2=O)c(=O)[nH]1	i	21	2	-13	i	x	x
Cc1ccc(N(C)S(=O)(=O)c2cccc(C(=O)Nc3ccc(C)cn3)c2)cc1	i	45*	x	16	i	38	-2
Cc1cccc(NC(=O)c2cc3ccccc3o2)c1	i	17	-8	2	i	x	x
